Source: ChEMBL document CHEMBL4513216, “Probing the Open Global Health Chemical Diversity Library for Multistage-Active Starting Points for Next-Generation Antimalarials” (ACS Infect Dis, 2020)

Assay: Toxicity liver stage against HepG2, at 10uM
Type: cell-based
Parameters: test concentration 10 uM, cell line HepG2-A16-CD81EGFP
Details: human, HepG2-A16-CD81EGFP cells; read-out: INHIBITION
In short: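 Uninfected HepG2-A16-CD81EGFP cells, 3 × 10^3 per well, 1536-well, plated on prespotted compound at 10 μM final, parasite-free screening media added to match infected plates; puromycin 10 μM positive, DMSO 0.5% negative; run in parallel with 48 h PbLuc assay at 37 °C, 5% CO2; viability by CellTiter-Glo luminescence, normalized to controls.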

Row | SMILES | cytotoxicity at 10 µM [%]
1 | Cc1nc(CN2CCCC(NCc3ccc(Cl)s3)C2)no1 (stereo unspecified) | -3.18
2 | CC(Oc1ccc2c(c1)OCO2)C(=O)N1CCC(c2ncc[nH]2)CC1 (stereo unspecified) | -2.58
3 | COCC1c2c(cnn2CC2CC2)CCN1Cc1cccs1 (stereo unspecified) | -6.61
4 | c1ccc(CNC2CCc3ncnn3C2)nc1 (stereo unspecified) | -6.69
5 | CC(C)=CCN1CCNC(=O)C1CC(=O)N1CCc2sccc2C1 (stereo unspecified) | 0.429
6 | O=C(O)c1cnc(OCC2CC2)c(Cl)c1 | -5.38
7 | O=C(N1CCCC1)N1Cc2nccn2CC(CN2CCCC2)C1 (stereo unspecified) | 1.52
8 | CN(C)C(=O)CN1C[C@H]2CC[C@@H](C1)N(Cc1c(Cl)cncc1Cl)C2 | 6.02
9 | CCN1CC(C(=O)N2CCN(CCn3cccc3)CC2)CCC1=O (stereo unspecified) | 1.87
10 | CCC(C)N1CCc2c(C(=O)N3CCOCC3)n[nH]c2C1 (stereo unspecified) | 1.88
11 | CCN1CCC12CCN(C(=O)c1cc(C)on1)C2 (stereo unspecified) | 5.71
12 | c1cnn(CC2CCCN2c2ncnc3ccsc23)c1 (stereo unspecified) | 9.12
13 | CCn1ncc(-c2nc3c[nH]n(CC)c-3n2)c1C | 2.13
14 | CCc1cnc(N2CCN(Cc3ccno3)CC2)s1 | -2.54
15 | CNC(=O)c1cnc(/C=C/c2ccc(OC)c(O)c2)s1 | -11.1
16 | O=C(NCCCn1ccnc1)NCC(c1ccco1)N1CCCC1 (stereo unspecified) | -8.86
17 | O=C(NCCCn1cncn1)N1CCCC(N2CCCC2)C1 (stereo unspecified) | -2.66
18 | O=C(NCC1(N2CCOCC2)CCSC1)Nc1ccncc1 (stereo unspecified) | 12.5
19 | Cc1[nH]c2ccc(CNC(=O)c3ccc(CN4CCCC4)o3)cc2c1C | -2.5

Row | SMILES | cytotoxicity at 10 µM [%]
20 | Cc1nc(CN2C[C@@H]3CN(C(=O)c4ccco4)C[C@@H]3C2=O)cs1 | -77.7
21 | COCC(=O)N1CCn2c(CN3CCN(C)CC3)cnc2C1 | -70
22 | Cc1ccc2ncn(CC(O)CN3CCC(C)CC3)c(=O)c2c1 (stereo unspecified) | -0.539
23 | CCc1cc(NC2CCC(O)CC2)n2nc(C)c(C)c2n1 (stereo unspecified) | -6.86
24 | CC(C)CCn1c(=O)n(CCn2cccc2)c2cc(C(=O)O)cnc21 | -2.95
25 | O=C(Cc1cccnc1)NCCS(=O)(=O)c1ccccc1F | 6.72
26 | COc1cccc(Cn2ncc(N(C)CCc3ccccc3)cc2=O)c1 | 2.93
27 | O=C1NCCN1C(CNS(=O)(=O)C1CC1)Cc1cccc(F)c1 (stereo unspecified) | -3.09
28 | CSCCc1c(-c2ccccc2)ncn1CC(C)(C)N1CCOCC1 | -47.4
29 | Cc1cnc(C(=O)N2C[C@@H]3CC[C@H]2CN(Cc2cscn2)C3)[nH]1 | 4.16
30 | N#Cc1ccc(CNC(=O)NCCNC(=O)C2CCCC2)c(F)c1 | 4.17
31 | CCc1csc(C2CCCN(C(=O)COc3cc(C)on3)C2)n1 (stereo unspecified) | -9.71
32 | O=C(c1coc2ccccc12)N1CCCC1 | -1.15
33 | CCC[C@@H]1CN(C(=O)c2ccccc2-c2ncc[nH]2)C[C@H]1N(C)C | -3.17
34 | COc1ncnc2c1CCN(CC1CCOC1)CC2 (stereo unspecified) | -68.9
35 | CNC(=O)c1cccc(NC(=O)Cn2nc(-c3cccs3)oc2=O)c1 | -8.28
36 | CN(c1cccnn1)C1CCN(C(=O)c2ccc3c(c2)COC3)CC1 | -12
37 | CC1CCN(C(=O)C(C)N2CCc3[nH]nc(C(F)(F)F)c3C2)CC1 (stereo unspecified) | 2.54
38 | CC(C)[C@H](NS(C)(=O)=O)C(=O)NCc1cc(-c2ccccc2)n[nH]1 | -8.94

Row | SMILES | cytotoxicity at 10 µM [%]
39 | CCCN1CCC(CC(=O)N[C@H](C(=O)O)c2cccc(F)c2F)CC1 | 3.78
40 | CN(C)C(=O)[C@H]1CO[C@H]2CCN(c3ncc(F)cn3)C[C@H]2C1 | 7.75
41 | Cc1cccc(CN2CC[C@@H]3[C@@H]2CCN3C(=O)c2ccoc2C)n1 | -3.99
42 | CC1CN(C(=O)Nc2ccc(Cl)c(C(=O)NC3CC3)c2)CC(C)(C)O1 (stereo unspecified) | 6.5
43 | CCn1c(C)cc(C(=O)N2CCC(Nc3ccc(C)nn3)CC2)c1C | -5.52
44 | CN(C)CC(=O)N1CCC2(CC1)CN(c1ccsc1)C(=O)CO2 | 10.1
45 | Cc1ccc(-c2[nH]c3ccccc3c2C(=O)O)c(C)c1 | 12.3
46 | CS(=O)(=O)c1ccc(NC(=O)NC2(c3cccc(F)c3)CC2)cc1 | 2.93
47 | Cc1[nH]c2ccc(CNc3cc(C(=O)NC(C)C)ccn3)cc2c1C | 16.2
48 | O=C(O)c1ccnc(-c2ccnc(N3CCC(F)(F)CC3)n2)c1 | -12.3
49 | c1nc(CN2CCCC(Cc3ccc(NC4CCCC4)nn3)C2)c[nH]1 (stereo unspecified) | 3.6
50 | CC(C)N(Cc1ccccn1)C(=O)CCC(=O)c1ccccc1 | 3.33
51 | O=C1CCCN1Cc1noc(-c2ccc(Cl)cc2)n1 | 5.56
52 | Cc1ccc(O)c(C(=O)N2CCC(CNC(=O)OC(C)(C)C)C2)c1 (stereo unspecified) | 16.4
53 | Cc1nc(C2CCN(C(=O)c3cccnc3)CC2)c2sccn12 | -5.35
54 | CCN1CC2(CCN(C(=O)C(C)Oc3ccc(F)cc3F)CC2)OC1=O (stereo unspecified) | -1.98
55 | CS(=O)(=O)c1cc(S(N)(=O)=O)ccc1NCC1CCCO1 (stereo unspecified) | 6.26
56 | Cc1nc(Nc2ccc(Cl)cn2)sc1C(=O)NCCCN1CCCCC1 | 1.66
